Article PMC7797908 (iScience, 2021)

Test system: CAspII
Assay: Michaelis-Menten kinetics of L-asparagine hydrolysis
Type: biochemical, uncultured Gemmatimonadota bacterium
Settings: free enzyme; assay pH and temperature only in supplement
Procedure, shortened: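 Synthetic codon-optimised gene fused to a C-terminal His6 tag in pET21a(+) and expressed in E. coli. Mid-log cultures in LB were induced with 0.2 mM IPTG for 3 hours at 30°C. Protein was purified on nickel-agarose; the preparation was enriched but not fully pure. Km was fitted to the classical Michaelis-Menten equation with L-asparagine as substrate, reported as mean ± SEM.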

## NC(=O)C[C@H](N)C(=O)O [L-asparagine]
  Km: 350 ± 20 µM
